According to ChEMBL document CHEMBL1157145, “Cytotoxic activity of proflavine diureas: synthesis, antitumor, evaluation and DNA binding properties of 1',1''-(acridin-3,6-diyl)-3',3''-dialkyldiureas” (Bioorg Med Chem, 2008):
Activity calls are given as the source filed them. The rule behind the calls is not given here.

Key:
[1] = test system: HCT-116; test: Cell cycle arrest in human HCT116 cells assessed as accumulation at G2/M phase at 77 uM after 48 hrs; format: functional
Method in brief: (§1)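 Cells seeded at 8 · 10^5 per 60 mm dish, allowed to settle 24 h (37 °C, 5% CO2), then exposed to the drug for 24 or 48 h. Adherent plus floating cells (5 · 10^5) were fixed in cold 70% ethanol at −20 °C overnight, treated with RNase A (100 µg/mL) and stained with propidium iodide (20 µg/mL) in Vindelov's solution for 30 min at RT. Flow cytometry used 488 nm excitation, FL-2 at 585 ± 21 nm, and histograms were modelled for G0/G1, S and G2/M fractions.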

[2] = test system: HCT-116; test: Induction of DNA fragmentation in human HCT116 cells after 48 hrs; format: functional, cell-based
Method in brief: (§2)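 HCT-116 cells were treated for 24 or 48 h. Adherent and floating cells (5 × 10^5) were pooled, fixed in cold 70% ethanol and held overnight at −20 °C. Samples were treated with RNase A (100 µg/mL) and stained with propidium iodide (20 µg/mL) in Vindelov's solution for 30 min at RT. Flow cytometry used 488 nm excitation with emission at 585 nm. Subdiploid (subG0/G1) particles were scored on a logarithmic scale, with debris gated out on FSC × SSC.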

[3] = test system: DNA; test: Binding affinity to calf thymus DNA at 4 uM by fluorescence spectrophotometric titration; format: nucleic-acid assay; conditions: Bos taurus
Method in brief: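 ctDNA sonicated in TE buffer, concentration taken from A260 and given in base pairs. Compound (4 µM) in 0.01 M Tris, pH 7.4, 25 °C titrated with ctDNA (0–55 µM bp) until spectra stopped changing. Excitation 424 nm, slit widths 10 nm; binding constant derived from the change in emission.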

[4] = test system: DNA; test: Binding affinity to calf thymus DNA at 50 uM by circular dichroism spectrophotometric titration; format: nucleic-acid assay; conditions: Bos taurus
[5] = test system: HeLa; test: Cytotoxicity against human HeLa cells after 48 hrs by MTT assay; format: functional, cell-based
[6] = test system: HeLa; test: Cytotoxicity against human HeLa cells after 72 hrs by MTT assay; format: functional, cell-based
[7] = test system: HCT-116; test: Cytotoxicity against human HCT116 cells after 48 hrs by MTT assay; format: functional, cell-based; conditions: HCT-116, 48 h
[8] = test system: HCT-116; test: Cytotoxicity against human HCT116 cells after 72 hrs by MTT assay; format: functional, cell-based; conditions: Homo sapiens, HCT-116, 72 h
[9] = test system: HeLa; test: Antiproliferative activity against human HeLa cells assessed as increase of floating cells in total cell population at 5.50 uM after 24 hrs; format: functional
Method in brief: (§3)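 Cells seeded (8 · 10^5 per 60 mm dish), allowed to settle 24 h at 37 °C, 5% CO2, then treated with a single concentration for 24 or 48 h. Adherent and floating cells counted by Coulter counter. Total cell number given as % of untreated control; floating cells as % of total cell number.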

[10] = test system: HeLa; test: Antiproliferative activity against human HeLa cells assessed as decrease in total cell population at 5.50 uM after 24 hrs; format: functional; design: scale not given: the % may be the effect or the level left; method in brief: as §3
[11] = test system: HeLa; test: Antiproliferative activity against human HeLa cells assessed as increase of floating cells in total cell population at 5.50 uM after 48 hrs; format: functional; method in brief: as §3
[12] = test system: HeLa; test: Antiproliferative activity against human HeLa cells assessed as decrease in total cell population at 5.50 uM after 48 hrs; format: functional; design: scale not given: the % may be the effect or the level left; method in brief: as §3
[13] = test system: HCT-116; test: Antiproliferative activity against human HCT116 cells assessed as increase of floating cells in total cell population at 77 uM after 24 hrs; format: functional; method in brief: as §3
[14] = test system: HCT-116; test: Antiproliferative activity against human HCT116 cells assessed as decrease in total cell population at 77 uM after 24 hrs; format: functional; design: scale not given: the % may be the effect or the level left; method in brief: as §3
[15] = test system: HCT-116; test: Antiproliferative activity against human HCT116 cells assessed as increase of floating cells in total cell population at 77 uM after 48 hrs; format: functional; method in brief: as §3
[16] = test system: HCT-116; test: Antiproliferative activity against human HCT116 cells assessed as decrease in total cell population at 77 uM after 48 hrs; format: functional; design: scale not given: the % may be the effect or the level left; method in brief: as §3
[17] = test system: HeLa; test: Induction of apoptosis in human HeLa cells at 5.50 uM after 48 hrs; format: functional
Method in brief: (§4)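 After 24 or 48 h of drug exposure, all cells were collected, combining trypsinised adherent cells with floating cells from the medium. Cells (1 × 10^6) were fixed in cold 70% ethanol overnight at −20 °C and stained with DAPI (10 µg/mL) for 30 min in the dark at RT. Under fluorescence microscopy, 300 cells per sample were scored, with condensed or fragmented nuclei counted as apoptotic.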

[18] = test system: HCT-116; test: Induction of apoptosis in human HCT116 cells at 77 uM after 24 hrs; format: functional; method in brief: as §4
[19] = test system: HCT-116; test: Induction of apoptosis in human HCT116 cells at 77 uM after 48 hrs; format: functional; method in brief: as §4
[20] = test system: HCT-116; test: Induction of DNA fragmentation in human HCT116 cells after 24 hrs; format: functional, cell-based; method in brief: as §2
[21] = test system: HeLa; test: Cell cycle arrest in human HeLa cells assessed as accumulation at G0/G1 phase at 5.50 uM after 24 hrs; format: functional; method in brief: as §1
[22] = test system: HeLa; test: Cell cycle arrest in human HeLa cells assessed as accumulation at G0/G1 phase at 5.50 uM after 48 hrs; format: functional; method in brief: as §1
[23] = test system: HCT-116; test: Cell cycle arrest in human HCT116 cells assessed as accumulation at G0/G1 phase at 77 uM after 24 hrs; format: functional
Method in brief: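 Adherent plus floating cells (5 · 10^5) collected 24 or 48 h after treatment, fixed in cold 70% ethanol at −20 °C overnight, washed in PBS. RNase A (100 µg/mL) and propidium iodide (20 µg/mL) in Vindelov's solution, 30 min at RT. Flow cytometry with 488 nm excitation, emission 585 ± 21 nm; % cells per cycle phase from DNA content histograms.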

[24] = test system: HCT-116; test: Cell cycle arrest in human HCT116 cells assessed as accumulation at G0/G1 phase at 77 uM after 48 hrs; format: functional; method in brief: as §1
[25] = test system: HeLa; test: Cell cycle arrest in human HeLa cells assessed as accumulation at S phase at 5.50 uM after 24 hrs; format: functional; method in brief: as §1
[26] = test system: HeLa; test: Cell cycle arrest in human HeLa cells assessed as accumulation at S phase at 5.50 uM after 48 hrs; format: functional; method in brief: as §1
[27] = test system: HCT-116; test: Cell cycle arrest in human HCT116 cells assessed as accumulation at S phase at 77 uM after 24 hrs; format: functional; method in brief: as §1
[28] = test system: HCT-116; test: Cell cycle arrest in human HCT116 cells assessed as accumulation at S phase at 77 uM after 48 hrs; format: functional; method in brief: as §1
[29] = test system: HeLa; test: Cell cycle arrest in human HeLa cells assessed as accumulation at G2/M phase at 5.50 uM after 24 hrs; format: functional; method in brief: as §1
[30] = test system: HeLa; test: Cell cycle arrest in human HeLa cells assessed as accumulation at G2/M phase at 5.50 uM after 48 hrs; format: functional; method in brief: as §1
[31] = test system: HCT-116; test: Cell cycle arrest in human HCT116 cells assessed as accumulation at G2/M phase at 77 uM after 24 hrs; format: functional; method in brief: as §1

CCCCNC(=O)Nc1ccc2cc3ccc(NC(=O)NCCCC)cc3nc2c1.Cl
Activity [1]: 28.85%
Activity [2]: Active
K [3]: 2.4 ×10⁵ /M
Activity [4]: Active
IC50 [5]: 5.41 µM
IC50 [6]: 11.5 µM
IC50 [7]: 77 µM
IC50 [8]: 43.9 µM
Activity [9]: 4.03%
Activity [10]: 92.75%
Activity [11]: 3.93%
Activity [12]: 96.5%
Activity [13]: 51.08%
Activity [14]: 47.4%
Activity [15]: 33.41%
Activity [16]: 27.58%
Activity [17]: 0.44%
Activity [18]: 9.67%
Activity [19]: 3.89%
Activity [20]: Active
Activity [21]: 61.17%
Activity [22]: 74.91%
Activity [23]: 39.97%
Activity [24]: 43.91%
Activity [25]: 24.95%
Activity [26]: 15.5%
Activity [27]: 22.52%
Activity [28]: 27.24%
Activity [29]: 13.88%
Activity [30]: 9.6%
Activity [31]: 37.51%
